Compound activity (PubChem)
Shown are actives, neighbours in structure and some others; about 2.4% of the full set was active somewhere.
HTRA1 inhibitor: inhibitors of human serine peptidase HTRA1 | inhibition, % at 5.96 µM | recombinant HTRA1, FP-rhodamine activity-based probe, fluorescence polarization | 340,000 tested, 0.5% active | Q92743; in the data active = inhibition above about 36%;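 also: 0% = enzyme with DMSO and 100% = wells lacking enzyme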
ABHD4 inh: ABHD4 (mouse) inhibition, primary FP screen; Q8VD66; purified mABHD4, FP-Rh probe fluorescence polarization; inhibition, % at 8.92 µM; 370,000 tested, 0.54% active;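 active = inhibition exceeding the mean over every tested compound plus 3 SD, cut at about 30% in these data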;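 also: 0% = plate median of compound wells and 100% = S159A mutant with DMSO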
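system = mouse ABHD4 enzyme, wild type | medium = HEPES pH 7.0, NaCl, Pluronic buffer | also added = FP-Rh probe | incubation = Enzyme–compound pre-incubation 45 min, then probe 60 min, both 25 °C | technique = fluorescence polarization, excitation 525 nm, emission 598 nm, BODIPY TMR filters | controls = S159A mutant high control, sample median low control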
JMJD2C inh: inhibitors of human GASC-1 (JMJD2C) demethylase; GST-JMJD2C(1-420) H3K9me3 demethylation, DELFIA europium; Q9H3R0; AID 2099; 330,000 tested, 0.069% active; inhibition, % at 2.35 µM;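 active = more than half of a compound's replicate wells show inhibition beyond 50%, single wells judged on their own value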;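 also: signal counts dimethyl H3K9 product captured on neutravidin plate; 0% = median of DMSO wells and 100% = 0.3 times that DMSO median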
Target sequence (Q9H3R0 1-420 limits assumed): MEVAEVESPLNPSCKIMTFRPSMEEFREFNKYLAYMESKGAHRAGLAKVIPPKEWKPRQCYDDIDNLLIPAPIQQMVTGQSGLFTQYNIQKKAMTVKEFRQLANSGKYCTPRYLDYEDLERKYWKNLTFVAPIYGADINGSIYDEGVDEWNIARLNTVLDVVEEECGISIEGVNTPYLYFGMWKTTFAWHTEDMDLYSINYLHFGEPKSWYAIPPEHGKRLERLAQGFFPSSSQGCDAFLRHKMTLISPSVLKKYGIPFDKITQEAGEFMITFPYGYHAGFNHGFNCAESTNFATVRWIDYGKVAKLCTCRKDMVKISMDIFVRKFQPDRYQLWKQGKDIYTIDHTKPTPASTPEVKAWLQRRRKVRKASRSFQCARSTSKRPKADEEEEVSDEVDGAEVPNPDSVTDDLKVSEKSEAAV
PRMT1 inh: PRMT1 (human) inhibition, primary screen; recombinant PRMT1, activity-based probe fluorescence polarization; 370,000 tested, 1.3% active; Q99873; inhibition, % at 2.79 µM; AID 652257;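 active = inhibition above about 21% made by adding two undisclosed values, limit read from the data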
SIAE primary: blocks human sialic acid acetylesterase; AID 1053197; inhibition, % at 9.66 µM; SIAE FP-Rh probe binding, fluorescence polarization; Q9HAT2; 370,000 tested, 0.69% active;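 active = inhibition above a cutoff: mean of compounds within the control limits plus 3 SD of those, cut at about 17% in these data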;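 also: 0% = plate median of compound wells and 100% = probe without SIAE protein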
HTRA1 inh conf: confirmation of human HTRA1 inhibitors | shares compounds with HTRA1 inhibitor | recombinant HTRA1, FP-rhodamine activity-based probe, fluorescence polarization | inhibition, % at 5.96 µM | 1,600 tested, 66% active | AID 540248;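 active = mean inhibition over three repeats above a set limit taken from the earlier primary screen, cut at about 37% in these data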;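 also: 0% = HTRA1 with DMSO and 100% = wells lacking HTRA1; inhibitors block probe binding so polarization drops and inhibition rises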
PRMT1 confirm: confirmation of human PRMT1 inhibitors. 3,300 tested, 42% active. AID 687036. inhibition, % at 2.79 µM. shares compounds with PRMT1 inh. recombinant His-PRMT1, activity-based probe fluorescence polarization;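 active = mean inhibition across replicates above the hit cutoff derived for the earlier primary screen, cut at about 22% in these data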
ABHD4 confirm: confirmation of mouse ABHD4 inhibitors. purified mABHD4, FP-Rh probe fluorescence polarization. shares compounds with ABHD4 inh. AID 720658. inhibition, % at 8.92 µM. 1,800 tested, 55% active;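 active = mean inhibition across replicates above the hit cutoff set in the primary screen, cut at about 30% in these data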;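 also: 0% = wild-type ABHD4 with DMSO and 100% = catalytically dead S159A mutant with DMSO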
SIAE confirm: human SIAE inhibition, confirmation; SIAE FP-Rh activity-based probe, fluorescence polarization; shares compounds with SIAE primary; inhibition, % at 9.66 µM; 2,300 tested, 13% active; AID 1117263;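 active = mean inhibition of the replicates above the hit cutoff set in the primary screen, cut at about 17% in these data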;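 also: 0% = SIAE with DMSO and probe and 100% = probe without SIAE; inhibitors lower polarization as more probe stays unbound to SIAE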
An asterisk follows results filed as active; ? = inconclusive; . = no result shown.

SMILES	HTRA1 inhibitor	ABHD4 inh	JMJD2C inh	PRMT1 inh	SIAE primary	HTRA1 inh conf	ABHD4 confirm	SIAE confirm	others
Cc1ccc(S(=O)(=O)/N=C2\C=C(Nc3cccc(C(=O)O)c3)C(=O)c3ccccc32)c(C)c1	58*	47*	3	1	16	63*	101*	.
CN(/N=C\c1ccc(O)c(O)c1)c1nc(-c2ccccc2)cc(-c2ccccc2)n1	39*	34*	-7	-1	35*	66*	123*	-22
CNc1ccccc1	-1	4	3	-1	0	.	.	.
COc1ccc(Cn2ccc3ccc(-c4ccc5ccn(Cc6ccc(F)cc6)c5c4)cc32)cc1	.	3	.	3	-1	.	.	.
CC(=O)N1CC=CC1(CC(C)C)C(=O)NCc1cc(F)cc(C(F)(F)F)c1 (stereo not drawn)	-8	-12	3	4	-1	.	.	.
Oc1ccc(C(=Nc2ccccc2)c2ccccc2)c(O)c1	4	-2	.	0	2	.	.	.
Cn1c(=O)c(Nc2ccc(O)cc2)c2c3c(cccc31)C(=O)c1ccccc1-2	78*	74*	60*	105*	26*	86*	65*	14	PRMT1 confirm=32*
Cc1nc2ccccc2n2c(O)c(CC(=O)O)cc12	55*	30*	1	44*	18*	40*	74*	31*
CCN(C(=O)CN(C1=NC2CS(=O)(=O)CC2S1)c1ccc(OC)cc1)c1cccc(C)c1 (stereo not drawn)	.	-2	.	11	-10	.	.	.
COc1cc2ccccc2nn1	3	2	-3	1	-1	.	.	.
CCNc1ccc(Br)cc(C(=O)/C=C/c2ccc(Cl)cc2Cl)c1=O	64*	35*	18	27*	17*	59*	31*	8
O=C1C=C(Nc2cccc3cccnc23)c2ccccc2C1=O	42*	59*	-11	9	19*	39*	25	4
CC(C)n1cc(C#N)c(N)n1	-8	5	.	1	-2	.	.	.
C/C(=C\C(=O)c1cccnc1)Nc1ccc(O)cc1	64*	72*	-1	20	26*	3	-5	3
O=C(O)c1ccc(/C=N/NC(=O)c2cc3ccccc3cc2O)cc1	42*	31*	-9	7	13	16	-6	.
COc1ccccc1N1CCN(S(=O)(=O)c2ccc3c(c2)CCC(=O)N3)CC1	.	3	.	1	1	.	.	.
O=C(CSc1nnc(COc2ccccc2)n1-c1ccccc1)Nc1ccc(S(=O)(=O)Nc2nccs2)cc1	.	-18	.	-2	-12	.	.	.
S=c1[nH]nc(-c2ccc3ncccc3c2)n1-c1ccc2c(c1)OCCO2	0	6	-3	-3	14	.	.	.
O=C1C(Cl)=C(Nc2ccc3cn[nH]c3c2)C(=O)c2ccccc21	47*	46*	-7	43*	18*	75*	54*	7
C[C@H](O)[C@@H]1CN2CCc3ccc(N4CCOCC4)cc3[C@@H]2C[C@@H]1N(C)C(=O)c1ccco1	.	2	.	7	0	.	.	.
CCN(Cc1ccccc1)S(=O)(=O)CCNC(=O)c1ccc(OC)cc1	-7	0	?	5	1	.	.	.
CCCN=C1N/C(=C\c2ccco2)C(=O)N1c1ccccc1	11	7	6	12	1	.	.	.
CCOC(=O)Cc1nc(N2CCN(CCN)CC2)c2c(C)c(C(=O)OCC)sc2n1	.	1	.	-1	-5	.	.	.
O=C(/C=C1\NC2(CCCC2)Cc2ccccc21)C(=O)N/N=C/c1ccc(O)c(O)c1	79*	32*	-33	6	29*	63*	8	-30
Nc1[nH]c(C(=O)c2ccccc2)c(-c2ccccc2Br)c1C(=O)NCc1ccc(-c2ccccc2)cc1	.	-16	.	1	-11	.	.	.
